The source made the active and inactive calls. The rule behind the calls is not given here.
What was measured:
[1] = Inhibition of trypsin at 2.5 uM after 30 mins relative to control
Method in brief: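 Trypsin (final 2.5 nM) preincubated 30 min at 37 °C with 2.5 µM inhibitor in 0.1 M HEPES, 0.01 M CaCl2, pH 7.5. Bzl-Arg-AFC added, fluorescence read at Ex 380/Em 505 nm. Percent inhibition relative to the control sample.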

[2] = Inhibition of chymotrypsin at 2.5 uM after 30 mins relative to control
Method in brief: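 Suc-Ala-Ala-Pro-Phe-AMC then added, fluorescence read at Ex 350/Em 460 nm. Inhibition given as percent of enzyme activity relative to the control sample.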

[3] = target: T1, Neutrophil elastase (Homo sapiens) (UniProt P08246); experiment: Inhibition of human neutrophil elastase after 15 mins
T1 sequence (whole entry): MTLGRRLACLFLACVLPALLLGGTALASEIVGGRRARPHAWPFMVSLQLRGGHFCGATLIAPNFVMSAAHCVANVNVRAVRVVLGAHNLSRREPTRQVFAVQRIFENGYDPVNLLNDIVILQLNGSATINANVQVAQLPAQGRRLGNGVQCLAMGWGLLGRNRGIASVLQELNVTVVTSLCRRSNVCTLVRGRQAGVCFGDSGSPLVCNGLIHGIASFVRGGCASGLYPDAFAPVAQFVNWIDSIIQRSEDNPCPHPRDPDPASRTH

A549 [4] = experiment: Cytotoxicity against human A549 cells at 250 uM after 48 hrs by MTT assay; assay type: functional; settings: A549, 48 h
Method in brief: (§1)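 A549 lung cancer cells kept at 37 °C, 5% CO2, harvested by trypsinization and PBS wash. Seeded 1 × 10^4 cells/well, attached overnight, then 48 h with inhibitor diluted in medium from DMSO stocks; DMSO-only controls. MTT absorbance at 570 nm, growth as percent of untreated control, mean ± one SD.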

A549 [5] = experiment: Cytotoxicity against human A549 cells at 500 uM after 48 hrs by MTT assay; assay type: functional; settings: A549, 48 h; method in brief: as §1
A549 [6] = experiment: Cytotoxicity against human A549 cells at 125 to 500 uM after 48 hrs by MTT assay; assay type: functional; method in brief: as §1
[7] = Cytotoxicity against HGF at 250 uM after 48 hrs by MTT assay; assay type: cell-based; settings: human, HGF cells; read-out: INH
Method in brief: (§2)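 Human gingival fibroblasts isolated from healthy gingival biopsies, grown in DMEM with 10% FBS, glutamine and penicillin/streptomycin at 37 °C, 5% CO2. Seeded 1 × 10^4 cells/well, attached overnight, then exposed 48 h to inhibitor diluted in medium from DMSO stocks; DMSO-only controls. MTT read at 570 nm, viability expressed as percent of untreated control.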

[8] = Cytotoxicity against HGF at 500 uM after 48 hrs by MTT assay; assay type: cell-based; settings: human; method in brief: as §2

| SMILES | inhibition [1] | inhibition [2] | kinact/Ki (second-order inactivation rate constant) [3] [M⁻¹ s⁻¹] | inhibition at 250 µM (A549 [4]) [%] | inhibition at 500 µM (A549 [5]) [%] | inhibition (INH) (A549 [6]) [%] | cytotoxicity at 48 h, 250 µM [7] [%] | Activity [8] |
| --- | --- | --- | --- | --- | --- | --- | --- | --- |
| CSCC[C@H](NC(=O)OCc1ccccc1)C(=O)O[C@H](C(=O)N[C@H](C(C)C)P(=O)(Oc1ccc(Cl)cc1)Oc1ccc(Cl)cc1)c1ccc([N+](=O)[O-])cc1 | inactive | inactive | 165 |  |  |  |  |  |
| CSCC[C@H](NC(=O)OCc1ccccc1)C(=O)O[C@@H](CCSC)C(=O)N[C@H](C(C)C)P(=O)(Oc1ccc(Cl)cc1)Oc1ccc(Cl)cc1 | inactive | inactive | 40100 | 25 | 60 |  |  |  |
| COc1ccc([C@H](OC(=O)[C@H](CCSC)NC(=O)OCc2ccccc2)C(=O)N[C@H](C(C)C)P(=O)(Oc2ccc(Cl)cc2)Oc2ccc(Cl)cc2)cc1OC | inactive | 21% | 165 |  |  |  |  |  |
| CSCC[C@H](NC(=O)OCc1ccccc1)C(=O)O[C@H](C(=O)N[C@H](C(C)C)P(=O)(Oc1ccc(SC)cc1)Oc1ccc(SC)cc1)C(C)C | inactive | 15% | 5050 |  |  |  |  |  |
| CCCCCC(=O)N1CCN([C@H](C(=O)N[C@H](C(C)C)P(=O)(Oc2ccc(SC)cc2)Oc2ccc(SC)cc2)c2ccc(F)cc2)CC1 | inactive | inactive | 330 |  |  |  |  |  |
| CSCC[C@H](NC(=O)OCc1ccccc1)C(=O)O[C@H](C(=O)N[C@H](C(C)C)P(=O)(Oc1ccc(Cl)cc1)Oc1ccc(Cl)cc1)C(C)C | inactive | 15% | 20500 |  |  |  |  |  |
| CCCCN(C(=O)CNC(=O)OCc1ccccc1)[C@@H](CC(C)C)C(=O)N[C@H](C(C)C)P(=O)(Oc1ccc(SC)cc1)Oc1ccc(SC)cc1 | inactive | inactive | 145 |  |  |  |  |  |
| CSCC[C@H](NC(=O)OCc1ccccc1)C(=O)O[C@@H](CCSC)C(=O)N[C@H](C(C)C)P(=O)(Oc1ccc(SC)cc1)Oc1ccc(SC)cc1 | inactive | 14% | 5900 |  |  |  |  |  |
| COc1ccc([C@H](OC(=O)[C@H](CCSC)NC(=O)OCc2ccccc2)C(=O)N[C@H](C(C)C)P(=O)(Oc2ccc(SC)cc2)Oc2ccc(SC)cc2)cc1OC | inactive | 22% | 3800 |  |  |  |  |  |
| CSCC[C@H](NC(=O)OCc1ccccc1)C(=O)O[C@@H](Cc1ccccc1)C(=O)N[C@H](C(C)C)P(=O)(Oc1ccc(SC)cc1)Oc1ccc(SC)cc1 | inactive | inactive | 605 |  |  |  |  |  |
| CCCCN(C(=O)CNC(=O)OCc1ccccc1)[C@@H](CCc1ccccc1)C(=O)N[C@H](C(C)C)P(=O)(Oc1ccc(SC)cc1)Oc1ccc(SC)cc1 | inactive | 15% | 1420 | 70 |  | 50 | 10 | Toxic |
| CCCCN(C(=O)CNC(=O)OCc1ccccc1)[C@H](C(=O)N[C@H](C(C)C)P(=O)(Oc1ccc(SC)cc1)Oc1ccc(SC)cc1)C(C)C | inactive | 8% | 495 |  |  |  |  |  |
| CSCC[C@H](NC(=O)OCc1ccccc1)C(=O)O[C@@H](CCc1ccccc1)C(=O)N[C@H](C(C)C)P(=O)(Oc1ccc(Cl)cc1)Oc1ccc(Cl)cc1 | inactive | inactive | 1620 |  |  |  |  |  |
| CSCC[C@H](NC(=O)OCc1ccccc1)C(=O)O[C@@H](CC(C)C)C(=O)N[C@H](C(C)C)P(=O)(Oc1ccc(SC)cc1)Oc1ccc(SC)cc1 | inactive | inactive | 4400 |  |  |  |  |  |
| CSCC[C@H](NC(=O)OCc1ccccc1)C(=O)O[C@H](C(=O)N[C@H](C(C)C)P(=O)(Oc1ccc(SC)cc1)Oc1ccc(SC)cc1)c1ccc([N+](=O)[O-])cc1 | inactive | inactive | 430 |  |  |  |  |  |
| CCCCN(C(=O)CNC(=O)OCc1ccccc1)[C@@H](Cc1ccccc1)C(=O)N[C@H](C(C)C)P(=O)(Oc1ccc(SC)cc1)Oc1ccc(SC)cc1 | inactive | 14% | 1360 |  |  |  |  |  |
| CCCCCC(=O)N1CCN([C@@H](CCSC)C(=O)N[C@H](C(C)C)P(=O)(Oc2ccc(SC)cc2)Oc2ccc(SC)cc2)CC1 | inactive |  | 140 |  |  |  |  |  |
| CCCCCC(=O)N1CCN([C@H](C(=O)N[C@H](C(C)C)P(=O)(Oc2ccc(SC)cc2)Oc2ccc(SC)cc2)c2ccc(OC)c(OC)c2)CC1 | inactive | inactive | 125 |  |  |  |  |  |
| CSCC[C@H](NC(=O)OCc1ccccc1)C(=O)O[C@@H](CCc1ccccc1)C(=O)N[C@H](C(C)C)P(=O)(Oc1ccc(SC)cc1)Oc1ccc(SC)cc1 | inactive | inactive | 765 |  |  |  |  |  |
| CCCCCC(=O)N1CCN([C@H](C(=O)N[C@H](C(C)C)P(=O)(Oc2ccc(SC)cc2)Oc2ccc(SC)cc2)c2ccc([N+](=O)[O-])cc2)CC1 | inactive | inactive | 140 |  |  |  |  |  |
| CSCC[C@H](NC(=O)OCc1ccccc1)C(=O)O[C@@H](Cc1ccccc1)C(=O)N[C@H](C(C)C)P(=O)(Oc1ccc(Cl)cc1)Oc1ccc(Cl)cc1 | inactive | inactive | 695 |  |  |  |  |  |
| CSCC[C@H](NC(=O)OCc1ccccc1)C(=O)O[C@H](C(=O)N[C@H](C(C)C)P(=O)(Oc1ccc(SC)cc1)Oc1ccc(SC)cc1)c1ccc(F)cc1 | inactive | inactive | 4850 |  |  |  |  |  |
| CSCC[C@H](NC(=O)OCc1ccccc1)C(=O)O[C@H](C(=O)N[C@H](C(C)C)P(=O)(Oc1ccc(Cl)cc1)Oc1ccc(Cl)cc1)c1ccc(F)cc1 | inactive | 16% | 215 |  |  |  |  |  |
| CSCC[C@H](NC(=O)OCc1ccccc1)C(=O)O[C@@H](CC(C)C)C(=O)N[C@H](C(C)C)P(=O)(Oc1ccc(Cl)cc1)Oc1ccc(Cl)cc1 | inactive | inactive | 7250 |  | 75 |  |  |  |
